Measurements from ChEMBL document CHEMBL1125708, “Synthesis and antiviral activity of 5-heteroaryl-substituted 2'-deoxyuridines” (1991).
Converted amounts (≈) assume the structure as drawn.

Assays:
Conditions in all cases: Homo sapiens
HEL [1] = assay: Minimum concentration required to reduce virus induced plaque formation in HEL cell culture of virus TK- VZV (YS-R) was measured; format: functional
Outline: (§1)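 Plaque-reduction assay in human embryonic lung (HEL) cells in 96-well microtiter plates. VZV strains were Oka and YS, plus TK-deficient 07-1 and YS-R. CMV strains were AD169 and Davis. The value is the concentration reducing virus plaque formation by 50%.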

E6SM [2] = assay: Minimum inhibitory concentration required to reduce virus induced cytopathicity in embryonic skin muscle (E6SM) cell culture of virus HSV-1( F) was measured; format: functional
E6SM [3] = assay: Minimum inhibitory concentration required to reduce virus induced cytopathicity in embryonic skin muscle (E6SM) cell culture of virus HSV-1 (Mc Intyre) was measured; format: functional
E6SM [4] = assay: Minimum inhibitory concentration required to reduce virus induced cytopathicity in embryonic skin muscle (E6SM) cell culture of virus HSV-1 (KOS) was measured; format: functional
HEL [5] = assay: Minimum inhibitory concentration required to reduce virus induced plaque formation in HEL cell culture of virus VZS (OKA) was measured; format: functional; outline: as §1
HEL [6] = assay: Minimum inhibitory concentration required to reduce virus induced plaque formation in HEL cell culture of virus CMV (Davis) was measured; format: functional; outline: as §1
HEL [7] = assay: Minimum inhibitory concentration required to reduce virus induced plaque formation in HEL cell culture of virus TK- VZV (07-1) was measured; format: functional; outline: as §1
E6SM [8] = assay: Minimum inhibitory concentration required to reduce virus induced cytopathicity in embryonic skin muscle (E6SM) cell culture of virus TK- HSV-1 (VMW1837) was measured; format: functional
HEL [9] = assay: minimum inhibitory concentration required to reduce virus induced plaque formation in HEL cell culture of virus VZS (YS) was measured.; format: functional; outline: as §1
E6SM [10] = assay: Minimum inhibitory concentration required to reduce virus induced cytopathicity in embryonic skin muscle (E6SM) cell culture of virus HSV-2 (196) was measured.; format: functional
E6SM [11] = assay: Minimum inhibitory concentration required to reduce virus induced cytopathicity in embryonic skin muscle (E6SM) cell culture of virus TK- HSV-1 (B2006) was measured; format: functional
E6SM [12] = assay: Minimum inhibitory concentration required to reduce virus induced cytopathicity in embryonic skin muscle (E6SM) cell culture of virus HSV-2 (Lyons) was measured.; format: functional
E6SM [13] = assay: Minimum inhibitory concentration required to cause a microscopically detectable change in normal cell morphology; format: functional
Outline: (§2)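 Cytotoxicity was judged by microscopic inspection of uninfected cell monolayers in microtiter plates. The value is the minimum concentration causing a microscopically detectable change in normal cell morphology.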

HEL [14] = assay: Minimum inhibitory concentration required to reduce virus induced plaque formation in HEL cell culture of virus CMV (AD169) was measured; format: functional; outline: as §1
E6SM [15] = assay: Minimum inhibitory concentration required to reduce virus induced cytopathicity in embryonic skin muscle (E6SM) cell culture of virus VV was measured; format: functional
E6SM [16] = assay: (§3) Minimum inhibitory concentration required to reduce virus induced cytopathicity in embryonic skin muscle (E6SM) cell culture of virus VSV was measured; format: functional
E6SM [17] = assay: Minimum inhibitory concentration required to reduce virus induced cytopathicity in embryonic skin muscle (E6SM) cell culture of virus HSV-2 (G) was measured; format: functional
HEL [18] = assay: In vitro antiviral activity and cytotoxicity, and minimum inhibitory concentration required to reduce cell growth by 50% in HEL cell culture; format: functional
Outline: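 Cytotoxicity was measured as inhibition of growth of human embryonic lung (HEL) cells seeded in 96-well microtiter plates. The value is the concentration reducing cell growth by 50%.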

HEL [19] = assay: Minimum inhibitory concentration required to reduce virus induced plaque formation in HEL cell culture of virus VZS (YS) was measured; format: functional; outline: as §1
E6SM [20] = assay: minimum inhibitory concentration required to reduce virus induced cytopathicity in embryonic skin muscle (E6SM) cell culture of virus HSV-2 (Lyons) was measured.; format: functional
E6SM [21] = assay: Minimum inhibitory concentration required to reduce virus induced cytopathicity in embryonic skin muscle (E6SM) cell culture of virus HSV-2 (196) was measured; format: functional
E6SM [22] = assay: minimum inhibitory concentration required to cause a microscopically detectable change in normal cell morphology; format: functional; outline: as §2
E6SM [23] = assay: Minimum inhibitory concentration required to reduce virus induced cytopathicity in embryonic skin muscle (E6SM) cell culture of virus VV was measured
HEL [24] = assay: Minimum inhibitory concentration required to reduce virus induced plaque formation in HEL cell culture of virus TK- VZV (YS-R) was measured; format: functional; outline: as §1
HEL [25] = assay: as §3; format: functional

| Compound | MIC (HEL [1]) [µg/mL] | MIC (E6SM [2]) [µg/mL] | MIC (E6SM [3]) [µg/mL] | MIC (E6SM [4]) [µg/mL] | MIC (HEL [5]) [µg/mL] | MIC (HEL [6]) [µg/mL] | MIC (HEL [7]) [µg/mL] | MIC (E6SM [8]) [µg/mL] | MIC (HEL [9]) [µg/mL] | MIC (E6SM [10]) [µg/mL] | MIC (E6SM [11]) [µg/mL] | MIC (E6SM [12]) [µg/mL] | MIC (E6SM [13]) [µg/mL] | MIC (HEL [14]) [µg/mL] | MIC (E6SM [15]) [µg/mL] | MIC (E6SM [16]) [µg/mL] | MIC (E6SM [17]) [µg/mL] | MIC (HEL [18]) [µg/mL] | MIC (HEL [19]) [µg/mL] | further results |
| --- | --- | --- | --- | --- | --- | --- | --- | --- | --- | --- | --- | --- | --- | --- | --- | --- | --- | --- | --- | --- |
| O=c1[nH]c(=O)n([C@H]2C[C@H](O)[C@@H](CO)O2)cc1-c1cc(-c2ccc(Cl)cc2)no1 | 77 (≈ 190 µM) | > 40 | > 40 | > 40 | 9 (≈ 22.2 µM) | 7 (≈ 17.3 µM) | 22 (≈ 54.2 µM) | > 40 | > 40 | > 40 | > 40 | > 40 | > 40 | 7 (≈ 17.3 µM) | > 40 | > 40 | > 40 | > 200 |  |  |
| O=c1[nH]c(=O)n([C@H]2C[C@H](O)[C@@H](CO)O2)cc1-c1cc(Br)no1 | > 100 | 2 (≈ 5.35 µM) | 2 (≈ 5.35 µM) | 7 (≈ 18.7 µM) | 0.09 (≈ 0.241 µM) | > 100 | > 100 | > 400 |  |  | > 400 |  | > 400 | > 100 | > 400 | > 400 | > 200 | > 50 | 0.24 (≈ 0.641 µM) | MIC (E6SM [20]): > 400 µg/mL; MIC (E6SM [21]): > 400 µg/mL |
| O=c1[nH]c(=O)n([C@H]2C[C@H](O)[C@@H](CO)O2)cc1-c1cc(-c2ccccc2)no1 | > 100 | > 40 | > 40 | > 40 | 38 (≈ 102 µM) | 25 (≈ 67.3 µM) | 61 (≈ 164 µM) | > 40 | 73 (≈ 197 µM) | > 40 | > 40 | > 40 |  | 25 (≈ 67.3 µM) | > 40 | > 40 | > 40 | > 200 |  | MIC (E6SM [22]): > 40 µg/mL |
| O=c1[nH]c(=O)n([C@H]2C[C@H](O)[C@@H](CO)O2)cc1/C=C/Br [BRIVUDINE] |  | 0.07 (≈ 0.21 µM) | 0.07 (≈ 0.21 µM) | 0.07 (≈ 0.21 µM) | 0.003 (≈ 0.00901 µM) | 250 (≈ 750 µM) | 8 (≈ 24 µM) | > 400 |  | > 400 | 100 (≈ 300 µM) | > 400 | > 400 | 250 (≈ 750 µM) |  |  | 10 (≈ 30 µM) | 200 (≈ 600 µM) | 0.003 (≈ 0.00901 µM) | MIC (E6SM [23]): 1 µg/mL (≈ 3 µM); MIC (HEL [24]): 0.4 µg/mL (≈ 1.2 µM); MIC (HEL [25]): > 400 µg/mL |
